Values after ≈ are worked out from the molar mass of the structure shown.
What was measured:
[1] = (§1) Inhibition of Pseudomonas aeruginosa beta-lactamase PDC3 expressed in Escherichia coli BL21 (DE3) RP CodonPlus incubated for 5 mins before nitrocefin substrate addition by spectrophotometry
How it was run: (§2)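 PDC-3 from P. aeruginosa 18SH subcloned in pET 24a, expressed in E. coli BL21(DE3) RP CodonPlus (37 °C, 0.5 mM IPTG at A600 0.6), purified by isoelectric focusing and FPLC.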

Pseudomonas aeruginosa = experiment: as §1; settings: TDE = time-dependent effect; how it was run: as §2
[2] = (§3) Inhibition of Enterobacter cloacae beta-lactamase P99 expressed in Escherichia coli AS226-51 incubated for 5 mins before nitrocefin substrate addition by spectrophotometry
How it was run: (§4)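 P99 expressed from pCS980 in E. coli AS226-51, grown in SOB with kanamycin at 37 °C and induced with 0.5 mM IPTG at A600 0.6. Purified by preparative isoelectric focusing, gel filtration and cation exchange. Inhibitor preincubated with enzyme for 5 min in 10 mM PBS pH 7.4 at room temperature. […] Ki = IC50/(1+[S]/Km).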

Enterobacter cloacae = experiment: as §3; settings: TDE = time-dependent effect; how it was run: as §4
Escherichia coli [3] = experiment: Potentiation of cefotaxime-induced antimicrobial effect against wild type Escherichia coli DH10B assessed as cefotaxime MIC at 4 ug/ml by agar dilution method; assay type: functional
[4] = Inhibition of beta-lactamase PDC-3 (unknown origin) expressed in Escherichia coli DH10B assessed as cefotaxime MIC at 4 ug/ml by agar dilution method
How it was run: (§5)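 MICs by cation-adjusted Mueller-Hinton agar dilution following CLSI standards. E. coli DH10B carried blaPDC-3 (from P. aeruginosa 18SH) or blaP99 subcloned in pBC SK(-). Cefotaxime was varied from 0 to 64 µg/ml, with boronate held constant at 4 µg/ml.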

[5] = Inhibition of beta-lactamase P99 (unknown origin) expressed in Escherichia coli DH10B assessed as cefotaxime MIC at 4 ug/ml by agar dilution method; how it was run: as §5
Escherichia coli [6] = experiment: Antimicrobial activity against wild type Escherichia coli DH10B by agar dilution method; assay type: functional
How it was run: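 MICs by cation-adjusted Mueller-Hinton agar dilution following CLSI standards. The E. coli DH10B host carried no β-lactamase gene.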

Escherichia coli [7] = experiment: Antimicrobial activity against wild type Escherichia coli DH10B producing beta-lactamase PDC3 by agar dilution method; assay type: functional
How it was run: (§6)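 E. coli DH10B carrying bla genes in pBC SK(-) vector; MICs in µg/mL by agar dilution on cation-adjusted Mueller-Hinton agar per CLSI standards.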

Escherichia coli [8] = experiment: Antimicrobial activity against wild type Escherichia coli DH10B producing beta-lactamase P99 by agar dilution method; assay type: functional; how it was run: as §6

Row | Compound | IC50 [1] [nM] | time-dependent effect (Pseudomonas aeruginosa) | IC50 [2] [nM] | inhibition (Enterobacter cloacae) | Ki [1] [nM] | Ki [2] [nM] | MIC (Escherichia coli [3]) [µg/mL] | MIC [4] [µg/mL] | MIC [5] [µg/mL] | MIC (Escherichia coli [6]) [µg/mL] | MIC (Escherichia coli [7]) [µg/mL] | MIC (Escherichia coli [8]) [µg/mL]
1 | CC(C)(O)c1cn(C[C@H](NC(=O)Cc2ccccc2)B(O)O)nn1 | 1180 | tde | 660 | tde | – | – | – | – | – | – | – | –
2 | O=C(Cc1cccs1)NCB(O)O | 3300 | tde | 2700 | tde | 411 | 450 | < 0.125 | 2 | 2 | – | – | –
3 | O=C(Cc1cccs1)N[C@@H](Cc1cccc(C(=O)O)c1)B(O)O | 150 | tde | 100 | tde | 13 | 15 | < 0.125 | 4 | 4 | – | – | –
4 | O=C(Cc1ccccc1)N[C@@H](Cn1cc(-c2ccccc2)nn1)B(O)O | 300 | tde | 150 | tde | – | – | – | – | – | – | – | –
5 | CO/N=C(\C(=O)N[C@@H]1C(=O)N2C(C(=O)O)=C(COC(C)=O)CS[C@H]12)c1csc(N)n1 [CEFOTAXIME] | – | – | – | – | – | – | – | – | – | < 0.125 | 16 (≈ 35.1 µM) | 16 (≈ 35.1 µM)
6 | CC(C)(O)c1cn(C[C@H](NC(=O)Cc2cccs2)B(O)O)nn1 | 250 | tde | 420 | tde | – | – | – | – | – | – | – | –
7 | CC(=O)N[C@@H](Cn1cc(-c2ccccc2)nn1)B(O)O | 9300 | tde | 13200 | tde | – | – | – | – | – | – | – | –
8 | O=C(Cc1ccccc1)N[C@@H](Cn1cc(C(=O)O)nn1)B(O)O | 230 | tde | 110 | tde | – | – | – | – | – | – | – | –
9 | CC(=O)N[C@@H](Cn1cc(C(C)(C)O)nn1)B(O)O | 18400 | tde | 71000 | tde | – | – | – | – | – | – | – | –
10 | Nc1cccc(-c2cn(C[C@H](NC(=O)Cc3ccccc3)B(O)O)nn2)c1 | 400 | tde | 600 | tde | – | – | – | – | – | – | – | –
11 | CC(=O)N[C@@H](Cn1cc(C(=O)O)nn1)B(O)O | 5000 | tde | 27100 | tde | – | – | – | – | – | – | – | –
12 | O=C(Cc1cccs1)N[C@@H](Cn1ccnn1)B(O)O | 1300 | tde | 800 | tde | 164 | 134 | – | – | – | – | – | –
13 | O=C(Cc1cccs1)N[C@@H](Cn1cc(C(=O)O)nn1)B(O)O | 35 | tde | 140 | tde | 4 | 23 | < 0.125 | 0.5 | 2 | – | – | –
14 | Nc1cccc(-c2cn(C[C@H](NC(=O)Cc3cccs3)B(O)O)nn2)c1 | 280 | tde | 360 | tde | – | – | – | – | – | – | – | –
15 | O=C(Cc1cccs1)N[C@@H](Cn1cc(-c2cccc(C(=O)O)c2)nn1)B(O)O | 67 | tde | 84 | tde | 8 | 14 | < 0.125 | 1 | 4 | – | – | –
16 | O=C(Cc1ccccc1)N[C@@H](Cn1cc(-c2cccc(C(=O)O)c2)nn1)B(O)O | 120 | tde | 110 | tde | – | – | – | – | – | – | – | –
17 | O=C(Cc1cccs1)N[C@@H](Cn1cc(-c2ccccc2)nn1)B(O)O | 300 | tde | 320 | tde | – | – | – | – | – | – | – | –
